Legend:
Type in all cases: cell-based
Raji [1] = assay: Inhibition of 12-O-tetradecanoylphorbol-13-acetate induced EBV-early antigen activation in human Raji cells at 1000 molar ratio relative to control; conditions: human gammaherpesvirus 4
Summary of the method: (§1)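 Raji cells in RPMI-1640 treated 48 h at 37 °C with n-butyric acid (4 mmol), TPA (32 pmol = 20 ng/mL) and test agent at 10, 100, 500 or 1000 mol ratio/TPA (0.32–32 nmol). EA-positive cells in smears detected by indirect immunofluorescence; induction expressed relative to TPA positive control (100%), n = 3, ±S.D.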

[2] = Cytotoxicity against human Raji cells assessed as cell viability at 10 molar ratio after 48 hrs; conditions: read-out: Activity
Summary of the method: (§2)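 Raji cells (EBV genome-carrying, Burkitt's lymphoma-derived) grown in RPMI-1640 and incubated 48 h at 37 °C with 4 mmol n-butyric acid, 32 pmol TPA (20 ng/mL) and test agent at 10–1000 mol ratio/TPA (0.32–32 nmol). Viability given as percentage of Raji cells; n = 3, ±S.D.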

[3] = Cytotoxicity against human Raji cells assessed as cell viability at 100 molar ratio after 48 hrs; conditions: read-out: Activity; summary of the method: as §2
[4] = Cytotoxicity against human Raji cells assessed as cell viability at 1000 molar ratio after 48 hrs; conditions: read-out: Activity; summary of the method: as §2
[5] = Cytotoxicity against human Raji cells assessed as cell viability at 500 molar ratio after 48 hrs; conditions: read-out: Activity; summary of the method: as §2
Raji [6] = assay: Inhibition of 12-O-tetradecanoylphorbol-13-acetate induced EBV-early antigen activation in human Raji cells at 10 molar ratio relative to control; conditions: human gammaherpesvirus 4; summary of the method: as §1
Raji [7] = assay: Inhibition of 12-O-tetradecanoylphorbol-13-acetate induced EBV-early antigen activation in human Raji cells at 100 molar ratio relative to control; conditions: human gammaherpesvirus 4; summary of the method: as §1
Raji [8] = assay: Inhibition of 12-O-tetradecanoylphorbol-13-acetate induced EBV-early antigen activation in human Raji cells at 500 molar ratio relative to control; conditions: human gammaherpesvirus 4; summary of the method: as §1

| SMILES | EBV-EA induction remaining (% of TPA control) (Raji [1]) | viability at 48 h, 10 molar ratio [2] | viability at 48 h, 100 molar ratio [3] | viability at 48 h, 1000 molar ratio [4] | viability at 48 h, 500 molar ratio [5] | EBV-EA activation relative to TPA control (Raji [6]) | EBV-EA induction remaining (% of TPA control) (Raji [7]) | EBV-EA induction remaining (% of TPA control) (Raji [8]) |
| --- | --- | --- | --- | --- | --- | --- | --- | --- |
| C/C=C(/C)C(=O)O[C@@H]1CC[C@]2(CO2)[C@]2(COC(C)=O)[C@@H](OC(C)=O)C[C@@H](C)[C@](C)(C[C@H](OC(C)=O)C3=CC(=O)OC3)[C@@H]12 | 0% | > 80% | > 80% | 60% | > 80% | 100% | 73.5% | 42.6% |
| C=C(CO)C(CC)C[C@@H](O)[C@@](C)(O)[C@H]1CC[C@@]2(O)C3=CC(=O)[C@@H]4C[C@@H](O)[C@@H](O)C[C@]4(C)[C@H]3CC[C@]12C (some centres undefined) | 4.6% | > 80% | > 80% | 70% | > 80% | 95.8% | 72.6% | 49.1% |
| COc1cc(C(=O)O)ccc1O [VANILLIC ACID] | 0% | > 80% | > 80% | 60% | > 80% | 90.2% | 73.9% | 46.2% |
| C=C(C)C(C[C@@H](O)[C@@](C)(O)[C@H]1CC[C@@]2(O)C3=CC(=O)[C@@H]4C[C@@H](O)[C@@H](O)C[C@]4(C)[C@H]3CC[C@]12C)C(C)O (some centres undefined) [DECUMBESTERONE] | 0% | > 80% | > 80% | 70% | > 80% | 100% | 66% | 24.7% |
| C[C@@H]1C(=O)O[C@H](C)[C@H]1CC(=O)[C@](C)(O)[C@H]1CC[C@@]2(O)C3=CC(=O)[C@@H]4C[C@@H](O)[C@@H](O)C[C@]4(C)[C@H]3CC[C@]12C | 20.9% | > 80% | > 80% | 60% | > 80% | 100% | 84.5% | 61.9% |
| CC(C)(O)CC[C@@H](O)[C@@](C)(O)[C@H]1CC[C@@]2(O)C3=CC(=O)[C@]4(O)C[C@@H](O)[C@@H](O)C[C@]4(C)[C@H]3CC[C@]12C | 0% |  |  |  |  | 100% | 65.9% | 23.4% |
| C/C=C(/C)C(=O)O[C@@H]1CC[C@]2(CO2)[C@]2(COC(C)=O)[C@@H](OC(C)=O)C[C@@H](C)[C@](C)(C[C@H](O)C3=CC(=O)OC3)[C@@H]12 | 0% | > 80% | > 80% | 50% | > 80% | 100% | 76.3% | 55.8% |
| CC(C)(O)CC[C@@H](O)[C@](C)(O)[C@H]1CC[C@@]2(O)C3=CC(=O)[C@]4(O)C[C@@H](O)[C@@H](O)C[C@]4(C)[C@H]3CC[C@]12C [POLYPODINE B] |  | > 80% | > 80% | 70% | > 80% |  |  |  |
| CC1(C)C[C@H](O)C[C@@]2(C)OC(=O)C=C12 [LOLIOLIDE] | 5.1% | > 80% | > 80% | 60% | > 80% | 88% | 59.6% | 26.8% |
